The values below come from paper PMC8897028 (Acta Pharmaceutica Sinica. B, 2021).

What all share (type): cell-based
One assay concerns the target T1, mTRPV3 L669A (Mus musculus, UniProt Q8K424, L669A).
T1 sequence (Q8K424 1-791 L669A): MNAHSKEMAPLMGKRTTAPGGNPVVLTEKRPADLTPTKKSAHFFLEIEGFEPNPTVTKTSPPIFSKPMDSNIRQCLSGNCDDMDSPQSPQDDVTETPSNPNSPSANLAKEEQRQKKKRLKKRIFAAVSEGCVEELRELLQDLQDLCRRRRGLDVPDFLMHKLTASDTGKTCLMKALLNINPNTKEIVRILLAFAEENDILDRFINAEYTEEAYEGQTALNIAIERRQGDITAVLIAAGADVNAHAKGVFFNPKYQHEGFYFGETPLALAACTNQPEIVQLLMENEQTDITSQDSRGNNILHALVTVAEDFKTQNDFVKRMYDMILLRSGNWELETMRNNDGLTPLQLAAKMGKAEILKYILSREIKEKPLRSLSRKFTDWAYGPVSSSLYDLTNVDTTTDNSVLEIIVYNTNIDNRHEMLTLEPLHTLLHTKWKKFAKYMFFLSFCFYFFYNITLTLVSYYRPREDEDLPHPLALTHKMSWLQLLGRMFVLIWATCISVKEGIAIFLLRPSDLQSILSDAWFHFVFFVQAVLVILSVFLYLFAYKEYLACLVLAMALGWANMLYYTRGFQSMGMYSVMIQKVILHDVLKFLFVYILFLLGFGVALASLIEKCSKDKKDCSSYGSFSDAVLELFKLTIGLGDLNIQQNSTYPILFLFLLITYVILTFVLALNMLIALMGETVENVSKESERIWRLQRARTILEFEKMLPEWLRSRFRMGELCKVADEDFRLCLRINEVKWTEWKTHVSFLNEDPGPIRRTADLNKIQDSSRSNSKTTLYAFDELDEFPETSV
Description: whole-cell patch-clamp of mTRPV3 L669A mutant in HEK293 cells. As to conditions: compound 50 μmol/L; 2-APB; compared with WT mTRPV3. An outline of the steps: (§1)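 Mouse Trpv3 point mutants were made by site-directed mutagenesis, sequence-verified, and transiently expressed in HEK293 cells alongside wild-type mTRPV3. Whole-cell ramp recordings (−100 to +100 mV, 500 ms, holding 0 mV) were made at 22–24 °C. Currents were activated by 2-APB, and inhibition by 50 μmol/L test compound in the presence of 2-APB was compared with wild type; n = 3–8.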
Background: Patch clamp records ionic current or voltage across a cell membrane.

A further assay concerns the target hTRPV1 (Homo sapiens, UniProt Q8NER1). Description: whole-cell patch-clamp of TRPV1 currents in HEK293 cells. As to conditions: compound 50 μmol/L; current induced by capsaicin 1 μmol/L. The gist of the method:
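Human channel cDNAs were transiently transfected into HEK293 cells with Lipofectamine 2000. EGFP-positive cells were recorded whole-cell 18 h later at 22–24 °C with ~4.0 MΩ fire-polished pipettes. Cells were held at 0 mV with 500-ms ramps from −100 to +100 mV every 2 s. Test compound in perfusion solution was co-applied with agonist, and average current inhibition was summarised; n = 4–6.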

The next assay deals with T2, mTRPV3 F666A (Mus musculus, UniProt Q8K424, F666A).
T2 sequence (Q8K424 1-791 F666A): T1 sequence (Q8K424 1-791 L669A) with F666A, A669L
Description: whole-cell patch-clamp of mTRPV3 F666A mutant in HEK293 cells. The conditions noted are these: compound 50 μmol/L; 2-APB; compared with WT mTRPV3. An outline of the steps:
as §1

The target in the next assay is T3, mTRPV3 H426A (Mus musculus, UniProt Q8K424, H426A).
T3 sequence (Q8K424 1-791 H426A): T1 sequence (Q8K424 1-791 L669A) with H426A, A669L
Description: whole-cell patch-clamp of mTRPV3 H426A mutant in HEK293 cells. The conditions noted are these: compound 100 µmol/L; carvacrol 300 μmol/L. An outline of the steps:
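The sequence-confirmed site-directed mTRPV3 mutant was transiently expressed in HEK293 cells, and EGFP-positive cells were recorded whole-cell 18 h post-transfection. Cells were held at 0 mV with 500-ms ramps from −100 to +100 mV every 2 s, at 22–24 °C. Compounds were diluted in perfusion solution.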

Structures are written as SMILES. Numbering of substitutions follows the chain as printed.

Chain of hTRPV1 (Q8NER1 whole entry, the tested form may be a part): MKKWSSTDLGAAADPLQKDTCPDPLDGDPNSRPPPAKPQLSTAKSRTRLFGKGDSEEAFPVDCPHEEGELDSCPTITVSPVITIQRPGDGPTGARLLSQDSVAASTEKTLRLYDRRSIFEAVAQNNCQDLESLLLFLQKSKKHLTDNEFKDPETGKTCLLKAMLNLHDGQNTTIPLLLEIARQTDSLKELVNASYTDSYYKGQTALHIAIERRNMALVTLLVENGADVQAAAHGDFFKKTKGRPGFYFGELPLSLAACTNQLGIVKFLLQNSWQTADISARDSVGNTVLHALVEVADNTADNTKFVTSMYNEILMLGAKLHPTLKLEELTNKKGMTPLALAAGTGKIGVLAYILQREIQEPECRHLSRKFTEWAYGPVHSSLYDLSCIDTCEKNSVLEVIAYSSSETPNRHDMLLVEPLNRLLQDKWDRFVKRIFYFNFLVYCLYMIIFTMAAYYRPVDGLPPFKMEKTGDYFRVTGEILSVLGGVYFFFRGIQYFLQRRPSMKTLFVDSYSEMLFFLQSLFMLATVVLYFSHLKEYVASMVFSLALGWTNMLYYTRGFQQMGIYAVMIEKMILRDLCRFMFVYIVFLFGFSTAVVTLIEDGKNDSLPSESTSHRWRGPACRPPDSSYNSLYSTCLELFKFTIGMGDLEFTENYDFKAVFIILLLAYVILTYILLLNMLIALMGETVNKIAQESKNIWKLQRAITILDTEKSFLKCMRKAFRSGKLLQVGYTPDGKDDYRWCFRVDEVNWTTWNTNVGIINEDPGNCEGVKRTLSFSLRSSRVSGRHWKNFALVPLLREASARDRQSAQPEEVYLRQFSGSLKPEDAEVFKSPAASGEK

On to `O=C(/C=C/c1ccc(O)c(O)c1)O[C@@H]1[C@H](O)C[C@@](O)(C(=O)O)C[C@H]1OC(=O)/C=C/c1ccc(O)c(O)c1` [IAB, isochlorogenic acid B], for which the “effect of mutation on compound-induced inhibition of mTRPV3 currents” value at mTRPV3 L669A is recorded as “no obvious effect”; on mTRPV3 F666A, “markedly reduced”. Further, on hTRPV1, the “inhibition of TRPV1 currents” value was “no obvious inhibition”. Also, on mTRPV3 H426A, the “inhibition of carvacrol-mediated H426A mutant currents” value was “markedly inhibited”.

Consider `O=C(/C=C/c1ccc(O)c(O)c1)O[C@@H]1C[C@](O)(C(=O)O)C[C@@H](OC(=O)/C=C/c2ccc(O)c(O)c2)[C@H]1O` [IAA, isochlorogenic acid A], for which the figures for the “effect of mutation on compound-induced inhibition of mTRPV3 currents” value at mTRPV3 L669A and at mTRPV3 F666A were “no obvious effect” and “markedly reduced”, respectively. Also, the “inhibition of TRPV1 currents” value at hTRPV1 is recorded as “no obvious inhibition”. Further, the “inhibition of carvacrol-mediated H426A mutant currents” value against mTRPV3 H426A is given as “markedly inhibited”.
